Experimental data published in ChEMBL document CHEMBL1140227, “Histone deacetylase inhibitors through click chemistry” (J Med Chem, 2008).

Tests used:
Assay type in all cases: functional
[1] = test system: SNB-75; test: Growth inhibition of human SNB75 cells at 10 uM relative to control; conditions: values are per cent of control
How it was run: (§1)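 Single-dose NCI human tumour cell line screen, run by the NIH. Percent inhibition of cell line growth was calculated by comparison with untreated samples.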

[2] = test system: KM12; test: Growth inhibition of human KM12 cells at 10 uM relative to control; conditions: values are per cent of control
How it was run: (§2)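 Single-dose preliminary screen in the NCI human cancer cell line panel, run by the NIH. Percent inhibition of cell line growth was calculated by comparison with untreated samples.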

[3] = test system: UO-31; test: Growth inhibition of human UO31 cells at 10 uM relative to control; conditions: values are per cent of control; how it was run: as §1
[4] = test system: SW-620; test: Growth inhibition of human SW620 cells at 10 uM relative to control; conditions: values are per cent of control; how it was run: as §1
[5] = test system: EKVX; test: Growth inhibition of human EKVX cells at 10 uM relative to control; conditions: values are per cent of control; how it was run: as §2
[6] = test system: HCT-116; test: Growth inhibition of human HCT116 cells at 10 uM relative to control; conditions: values are per cent of control; how it was run: as §2
[7] = test system: OVCAR-3; test: Growth inhibition of human OVCAR-3 cells at 10 uM relative to control; conditions: values are per cent of control; how it was run: as §2
[8] = test system: NCI-H23; test: Growth inhibition of human NCI-H23 cells at 10 uM relative to control; conditions: values are per cent of control; how it was run: as §2
[9] = test system: SF-295; test: Growth inhibition of human SF295 cells at 10 uM relative to control; conditions: values are per cent of control; how it was run: as §2
[10] = test system: BT-549; test: Growth inhibition of human BT549 cells at 10 uM relative to control; conditions: values are per cent of control; how it was run: as §2
[11] = test system: IGROV-1; test: Growth inhibition of human IGROV1 cells at 10 uM relative to control; conditions: values are per cent of control; how it was run: as §2
[12] = test system: NCI-H522; test: Growth inhibition of human NCI-H522 cells at 10 uM relative to control; conditions: values are per cent of control; how it was run: as §2
[13] = test system: PC-3; test: Growth inhibition of human PC3 cells at 10 uM relative to control; conditions: values are per cent of control; how it was run: as §2
[14] = test system: COLO 205; test: Growth inhibition of human COLO205 cells at 10 uM relative to control; conditions: values are per cent of control; how it was run: as §2
[15] = test system: LOX IMVI; test: Growth inhibition of human LOXIMVI cells at 10 uM relative to control; conditions: values are per cent of control; how it was run: as §2
[16] = test system: HT-29; test: Growth inhibition of human HT-29 cells at 10 uM relative to control; conditions: values are per cent of control; how it was run: as §2
[17] = test system: SK-MEL-2; test: Growth inhibition of human SK-MEL-2 cells at 10 uM relative to control; conditions: values are per cent of control; how it was run: as §2
[18] = test system: UACC-257; test: Growth inhibition of human UACC257 cells at 10 uM relative to control; conditions: values are per cent of control; how it was run: as §1
[19] = test system: OVCAR-5; test: Growth inhibition of human OVCAR5 cells at 10 uM relative to control; conditions: values are per cent of control; how it was run: as §2
[20] = test system: MDA-MB-468; test: Growth inhibition of human MDA-MB-468 cells at 10 uM relative to control; conditions: values are per cent of control; how it was run: as §2
[21] = test system: SK-MEL-5; test: Growth inhibition of human SK-MEL-5 cells at 10 uM relative to control; conditions: values are per cent of control; how it was run: as §2
[22] = test system: CCRF-CEM; test: Growth inhibition of human CCRF-CEM cells at 10 uM relative to control; conditions: values are per cent of control; how it was run: as §2
[23] = test system: HOP-62; test: Growth inhibition of human HOP62 cells at 10 uM relative to control; conditions: values are per cent of control; how it was run: as §2
[24] = test system: OVCAR-4; test: Growth inhibition of human OVCAR4 cells at 10 uM relative to control; conditions: values are per cent of control; how it was run: as §2
[25] = test system: A498; test: Growth inhibition of human A498 cells at 10 uM relative to control; conditions: values are per cent of control; how it was run: as §2
[26] = test system: SK-MEL-28; test: Growth inhibition of human SK-MEL-28 cells at 10 uM relative to control; conditions: values are per cent of control; how it was run: as §2
[27] = test system: Malme-3M; test: Growth inhibition of human MALME-3M cells at 10 uM relative to control; conditions: values are per cent of control; how it was run: as §2
[28] = test system: T47D; test: Growth inhibition of human T47D cells at 10 uM relative to control; conditions: values are per cent of control; how it was run: as §1
[29] = test system: U-251; test: Growth inhibition of human U251 cells at 10 uM relative to control; conditions: values are per cent of control; how it was run: as §1
[30] = test system: MDA-MB-231; test: Growth inhibition of human MDA-MB-231 cells at 10 uM relative to control; conditions: values are per cent of control; how it was run: as §2
[31] = test system: HCC 2998; test: Growth inhibition of human HCC2998 cells at 10 uM relative to control; conditions: values are per cent of control; how it was run: as §2
[32] = test system: NCI-H226; test: Growth inhibition of human NCI-H226 cells at 10 uM relative to control; conditions: values are per cent of control; how it was run: as §2
[33] = test system: K562; test: Growth inhibition of human K562 cells at 10 uM relative to control; conditions: values are per cent of control; how it was run: as §2
[34] = test system: TK-10; test: Growth inhibition of human TK10 cells at 10 uM relative to control; conditions: values are per cent of control; how it was run: as §1
[35] = test system: M14; test: Growth inhibition of human M14 cells at 10 uM relative to control; conditions: values are per cent of control; how it was run: as §2
[36] = test system: NCI/ADR-RES; test: Growth inhibition of human NCI/ADR-RES cells at 10 uM relative to control; conditions: values are per cent of control; how it was run: as §2
[37] = test system: NCI-H322M; test: Growth inhibition of human NCI-H322M cells at 10 uM relative to control; conditions: values are per cent of control; how it was run: as §2
[38] = test system: MCF7; test: Growth inhibition of human MCF7 cells at 10 uM relative to control; conditions: values are per cent of control; how it was run: as §2
[39] = test system: SK-OV-3; test: Growth inhibition of human SKOV3 cells at 10 uM relative to control; conditions: values are per cent of control; how it was run: as §2
[40] = test system: A549; test: Growth inhibition of human A549 cells at 10 uM relative to control; conditions: values are per cent of control; how it was run: as §2
[41] = test system: MDA-MB-435; test: Growth inhibition of human MDA-MB-435 cells at 10 uM relative to control; conditions: values are per cent of control; how it was run: as §2
[42] = test system: DU-145; test: Growth inhibition of human DU145 cells at 10 uM relative to control; conditions: values are per cent of control; how it was run: as §2
[43] = test system: HL-60(TB); test: Growth inhibition of human HL-60(TB) cells at 10 uM relative to control; conditions: read-out: INH
How it was run: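 Single-dose cell line screen run by the NCI (NIH) in its human cancer cell line panel, which includes the leukemia line HL-60(TB). Percent growth inhibition was calculated by comparison with untreated samples.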

[44] = test system: SN12C; test: Growth inhibition of human SN12C cells at 10 uM relative to control; conditions: values are per cent of control; how it was run: as §2
[45] = cells; conditions: Homo sapiens, Cancer cell lines
[46] = test system: SF-268; test: Growth inhibition of human SF268 cells at 10 uM relative to control; conditions: values are per cent of control; how it was run: as §2
[47] = test system: OVCAR-8; test: Growth inhibition of human OVCAR8 cells at 10 uM relative to control; conditions: values are per cent of control; how it was run: as §2
[48] = test system: SF-539; test: Growth inhibition of human SF539 cells at 10 uM relative to control; conditions: values are per cent of control; how it was run: as §2
[49] = test system: CAKI-1; test: Growth inhibition of human Caki1 cells at 10 uM relative to control; conditions: values are per cent of control; how it was run: as §2
[50] = Growth inhibition of human Hs 578T cells at 10 uM relative to control; conditions: values are per cent of control; how it was run: as §2
[51] = test system: HCT-15; test: Growth inhibition of human HCT15 cells at 10 uM relative to control; conditions: values are per cent of control; how it was run: as §2
[52] = test system: SNB-19; test: Growth inhibition of human SNB19 cells at 10 uM relative to control; conditions: values are per cent of control; how it was run: as §2
[53] = test system: 786-0; test: Growth inhibition of human 786-0 cells at 10 uM relative to control; conditions: values are per cent of control; how it was run: as §2
[54] = test system: NCI-H460; test: Growth inhibition of human NCI-H460 cells at 10 uM relative to control; conditions: values are per cent of control; how it was run: as §2
[55] = test system: ACHN; test: Growth inhibition of human ACHN cells at 10 uM relative to control; conditions: values are per cent of control; how it was run: as §2
[56] = Growth inhibition of human RPMI8266 cells at 10 uM relative to control; conditions: values are per cent of control; how it was run: as §2
[57] = test system: UACC-62; test: Growth inhibition of human UACC62 cells at 10 uM relative to control; conditions: values are per cent of control; how it was run: as §1
[58] = test system: MOLT-4; test: Growth inhibition of human MOLT4 cells at 10 uM relative to control; conditions: values are per cent of control; how it was run: as §2

## O=C(NO)c1cn(C/C=C/c2ccccc2)nn1
[1]
  growth, % of control at 10 µM: 79.8%
[2]
  growth, % of control at 10 µM: 104%
[3]
  growth, % of control at 10 µM: 72.7%
[4]
  growth, % of control at 10 µM: 98.4%
[5]
  growth, % of control at 10 µM: 89.9%
[6]
  growth, % of control at 10 µM: 100%
[7]
  growth, % of control at 10 µM: 97.1%
[8]
  growth, % of control at 10 µM: 104%
[9]
  growth, % of control at 10 µM: 108%
[10]
  growth, % of control at 10 µM: 107%
[11]
  growth, % of control at 10 µM: 89.4%
[12]
  growth, % of control at 10 µM: 92.5%
[13]
  growth, % of control at 10 µM: 77.6%
[14]
  growth, % of control at 10 µM: 133%
[15]
  growth, % of control at 10 µM: 90.2%
[16]
  growth, % of control at 10 µM: 104%
[17]
  growth, % of control at 10 µM: 95.7%
[18]
  growth, % of control at 10 µM: 125%
[19]
  growth, % of control at 10 µM: 104%
[20]
  growth, % of control at 10 µM: 105%
[21]
  growth, % of control at 10 µM: 148%
[22]
  growth, % of control at 10 µM: 61%
[23]
  growth, % of control at 10 µM: 92.4%
[24]
  growth, % of control at 10 µM: 94.3%
[25]
  growth, % of control at 10 µM: 95.2%
[26]
  growth, % of control at 10 µM: 104%
[27]
  growth, % of control at 10 µM: 110%
[28]
  growth, % of control at 10 µM: 97.8%
[29]
  growth, % of control at 10 µM: 90.1%
[30]
  growth, % of control at 10 µM: 96.1%
[31]
  growth, % of control at 10 µM: 105%
[32]
  growth, % of control at 10 µM: 91.1%
[33]
  growth, % of control at 10 µM: 119%
[34]
  growth, % of control at 10 µM: 130%
[35]
  growth, % of control at 10 µM: 106%
[36]
  growth, % of control at 10 µM: 107%
[37]
  growth, % of control at 10 µM: 109%
[38]
  growth, % of control at 10 µM: 122%
[39]
  growth, % of control at 10 µM: 107%
[40]
  growth, % of control at 10 µM: 107%
[41]
  growth, % of control at 10 µM: 103%
[42]
  growth, % of control at 10 µM: 167%
[43]
  growth, % of control at 10 µM: 94.5%
[44]
  growth, % of control at 10 µM: 95.3%
[45]
  inhibition at 10 µM: > 95%
[46]
  growth, % of control at 10 µM: 92.8%
[47]
  growth, % of control at 10 µM: 106%
[48]
  growth, % of control at 10 µM: 135%
[49]
  growth, % of control at 10 µM: 95%
[50]
  growth, % of control at 10 µM: 95.5%
[51]
  growth, % of control at 10 µM: 98.8%
[52]
  growth, % of control at 10 µM: 94.9%
[53]
  growth, % of control at 10 µM: 132%
[54]
  growth, % of control at 10 µM: 131%
[55]
  growth, % of control at 10 µM: 101%
[56]
  growth, % of control at 10 µM: 94.5%
[57]
  growth, % of control at 10 µM: 102%
[58]
  growth, % of control at 10 µM: 79.6%
